# Experimental data of several laboratories.
# Read-out: cell growth or viability
Structure (SMILES),cell line,technique,concentration,time,quantity,result
CCOC(=O)c1ccc(-n2c(C)cc(/C=C/c3ccc(OC)cc3)c(C#N)c2=O)cc1,HepG2,MTT,1.56 µM,24 h,viability,100%
CCOCc1sc(NCc2ncccn2)nc1-c1ccccn1,Huh-7,,,,CC50,> 40 µM
Cc1cc(Nc2ccc(C(=O)N/N=C/c3cc4ccccc4[nH]3)cc2)c2cccc(O)c2n1,Huh-7,MTT,20 µM,,inhibition,60.2%
CCOC(=O)c1ccc(-n2c(C)cc(C)c(C#N)c2=O)cc1,HepG2,MTT,3.125 µM,24 h,viability,100%
C=CC(=O)Nc1cccc(Nc2nc(Nc3ccc(OCCOC)cc3)ncc2F)c1,Ramos,,,48 h,GI50,9.2 µM
Cc1cc(Nc2ccc(C(=O)N/N=C/c3nc4ccccc4[nH]3)cc2)c2cccc(O)c2n1,Huh-7,MTT,20 µM,,inhibition,33%
COc1ccc(NC(=O)c2c(Nc3ccccc3)sc(C#N)c2NC(=O)CNc2ccccc2)cc1,HepG2,SRB,1 nM,48 h,viability,102%
CCOC(=O)c1ccc(NC(=O)C2=C3C(=Nc4ccccc43)NC2=O)cc1,HepG2,MTT,6.25 µM,24 h,viability,90.2%
Cc1cc(Nc2ccc(C(=O)N/N=C/c3ccncc3)cc2)c2cccc(O)c2n1,Huh-7,MTT,20 µM,,inhibition,76.9%
CCCCCCCCCCCCNC(=O)NCCCC[C@H](NS(C)(=O)=O)C(=O)N[C@H](C)C(=O)N[C@@H](CCCNC(=N)N)C(N)=O,HEK-293T,MTT,,72 h,EC50,28.6 to 38 µM
Cc1cc(Nc2ccc(C(=O)N/N=C/c3ccc[nH]3)cc2)c2cccc(O)c2n1,Huh-7,MTT,20 µM,,inhibition,68.3%
CCOC(=O)c1ccc(-n2c(C)cc(/C=C/c3ccc(OCC)cc3)c(C#N)c2=O)cc1,HepG2,MTT,50 µM,24 h,viability,53.1%
COc1ccc(NC(=O)c2c(Nc3ccccc3)sc(C#N)c2NC(=O)CNc2ccccc2Cl)cc1,HepG2,SRB,100 µM,48 h,viability,90.3%
Cc1cc(Nc2ccc(C(=O)N/N=C/c3ccc(C)s3)cc2)c2cccc(O)c2n1,Huh-7,MTT,20 µM,,inhibition,43.3%
CCOC(=O)Cc1sc(NCc2ncccn2)nc1-c1ccccn1,Huh-7,,,,CC50,> 40 µM
COc1ccc(NC(=O)c2c(Nc3ccccc3)sc(C(=O)NN=Cc3ccccc3)c2NC(C)=O)cc1,HepG2,SRB,100 µM,48 h,viability,60.2%
CO[C@]1(C(=O)N[C@@H](C)c2ccc(-n3cc(F)cn3)nc2)CC[C@H](c2nc(C)cc(Nc3cc(C)[nH]n3)n2)CC1,NCI-H292,ATP luminescence,,72 h,GI50,> 10 µM
CNC(=O)c1cc(Oc2ccc(NC(=O)Nc3ccc(Cl)c(C(F)(F)F)c3)cc2)ccn1,HepG2,SRB,100 µM,48 h,viability,40.3%
C=CC(=O)N1CCC[C@@H](n2nc(-c3ccc(Oc4ccccc4)cc3)c3c(N)ncnc32)C1,Ramos,,,48 h,GI50,> 10 µM
Cc1cc(Nc2ccc(C(=O)N/N=C/c3cccs3)cc2)c2cccc(O)c2n1,Huh-7,MTT,20 µM,,inhibition,42.1%
COc1ccc(NC(=O)c2c(Nc3ccccc3)sc(C#N)c2NC(=O)CNc2ccc([N+](=O)[O-])cc2)cc1,HepG2,SRB,1 µM,48 h,viability,68.4%
CCOC(=O)c1ccc(-n2c(-c3ccc(C)cc3)cc(-c3ccc(O)cc3)c(C#N)c2=O)cc1,HepG2,MTT,25 µM,24 h,viability,33.1%
COc1cc2c(Nc3ccc(Br)cc3F)ncnc2cc1OCC1CCN(C)CC1,NCI-H292,ATP luminescence,,72 h,GI50,1.14 µM
COc1ccc(NC(=O)c2c(Nc3ccccc3)sc(C#N)c2NC(=O)CNc2ccc(OC)c(OC)c2)cc1,HepG2,SRB,1 µM,48 h,viability,83.7%
COc1cc(Nc2nccc(-c3cnn4nc(OC)ccc34)n2)cc(C(F)(F)F)c1,HEC-1B,ATP luminescence,,,IC50,> 3 µM
COc1ccc(NC(=O)c2c(Nc3ccccc3)sc(C(=O)NN=Cc3ccc(C)cc3)c2NC(C)=O)cc1,HepG2,SRB,1 nM,48 h,viability,100%
C[C@@H](NC(=O)[C@H](CCCCNC(=O)C(F)(F)F)NS(C)(=O)=O)C(=O)N[C@@H](CCCNC(=N)N)C(N)=O,HEK-293T,MTT,,72 h,EC50,3.68 to 46.1 µM
Cc1cc(Nc2ccc(C(=O)N/N=C/c3ccccc3)cc2)c2cccc(O)c2n1,Huh-7,MTT,20 µM,,inhibition,32.3%
CC(C)C[C@H](NC(=O)[C@H](Cc1ccccc1)NC(=O)c1cnccn1)B(O)O,HEC-1B,ATP luminescence,,,IC50,0.0096 µM
COc1ccc(NC(=O)c2c(Nc3ccccc3)sc(C#N)c2NC(=O)CNc2ccc(C)cc2)cc1,HepG2,SRB,10 nM,48 h,viability,88.3%
CCCCCCCCCCCCNC(=S)NCCCC[C@H](NS(C)(=O)=O)C(=O)N[C@@H](C)C(=O)N[C@@H](CCCNC(=N)N)C(N)=O,HEK-293T,MTT,,72 h,EC50,~100 µM
